pIC50, pKd: −log10 of the molar value. In brackets after ≈: the same amount, converted by molar mass. Values belong to the molecule of their own block, whether it stands above or below them.
Legend:
DNA ligase [1] = biological target: T1, DNA ligase (Staphylococcus aureus, UniProt Q9AIU7); assay: Inhibition of C-terminal 6xHis-tagged full length recombinant Staphylococcus aureus DNA ligase (1 to 312) expressed in Escherichia coli BL21 (DE3) using oligonucleotide as substrate after 10 mins by TR-FRET assay
Haemophilus influenzae [2] = assay: Antibacterial activity against AcrB deficient Haemophilus influenzae H128 after 18 to 24 hrs by broth microdilution method; format: functional
Acinetobacter baumannii [3] = assay: Antibacterial activity against Acinetobacter baumannii BM4454 after 18 to 24 hrs by broth microdilution method; format: functional
Streptococcus pneumoniae = assay: Antibacterial activity against Streptococcus pneumoniae 1629 after 18 to 24 hrs by broth microdilution method; format: functional
Haemophilus influenzae [4] = assay: Antibacterial activity against Haemophilus influenzae H128 after 18 to 24 hrs by broth microdilution method; format: functional
Escherichia coli [5] = assay: Antibacterial activity against Escherichia coli 7623 after 18 to 24 hrs by broth microdilution method; format: functional
Pseudomonas aeruginosa [6] = assay: Antibacterial activity against Pseudomonas aeruginosa PAO322 after 18 to 24 hrs by broth microdilution method; format: functional
Streptococcus pyogenes = assay: Antibacterial activity against Streptococcus pyogenes 1307006P after 18 to 24 hrs by broth microdilution method; format: functional
Klebsiella pneumoniae [7] = assay: Antibacterial activity against TolC deficient Klebsiella pneumoniae 1161486a after 18 to 24 hrs by broth microdilution method; format: functional
Klebsiella pneumoniae [8] = assay: Antibacterial activity against Klebsiella pneumoniae 1161486 after 18 to 24 hrs by broth microdilution method; format: functional
Escherichia coli [9] = assay: Antibacterial activity against TolC deficient Escherichia coli 7623 after 18 to 24 hrs by broth microdilution method; format: functional
Pseudomonas aeruginosa [10] = assay: Antibacterial activity against Pseudomonas aeruginosa PAO(MV) after 18 to 24 hrs by broth microdilution method; format: functional
Staphylococcus aureus [11] = assay: Antibacterial activity against Staphylococcus aureus Oxford after 18 to 24 hrs by broth microdilution method; format: functional
DNA ligase [12] = biological target: T1, DNA ligase; assay: Binding affinity to C-terminal 6xHis-tagged Staphylococcus aureus DNA ligase (1 to 312) expressed in Escherichia coli BL21 (DE3) by ITC assay
[13] = Inhibition of Escherichia coli LigA
Acinetobacter baumannii [14] = assay: Antibacterial activity against Acinetobacter baumannii BM4652 expressing efflux transporter mutant after 18 to 24 hrs by broth microdilution method
Escherichia coli [15] = assay: Antibacterial activity against TolC deficient Escherichia coli TOP10 expressing LigA R150S mutant by broth microdilution method; format: functional
Escherichia coli [16] = assay: Antibacterial activity against TolC deficient Escherichia coli TOP10 expressing LigA R518H mutant by broth microdilution method; format: functional
Staphylococcus aureus [17] = assay: Antibacterial activity against Staphylococcus aureus RN4220 expressing pYH4 by broth microdilution method in presence of anhydrotetracycline; format: functional
Staphylococcus aureus [18] = assay: Antibacterial activity against Staphylococcus aureus RN4220 expressing pYH4-YerG/LigA by broth microdilution method in absence of anhydrotetracycline; format: functional
Escherichia coli [19] = assay: Antibacterial activity against TolC deficient Escherichia coli TOP10 expressing LigA G180E mutant by broth microdilution method; format: functional
Staphylococcus aureus [20] = assay: Antibacterial activity against Staphylococcus aureus RN4220 expressing pYH4 by broth microdilution method in absence of anhydrotetracycline; format: functional
L5178Y = assay: Cytotoxicity against TK +/- expressing mouse L5178Y cells; format: cell-based
How it was run: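 Mouse lymphoma cell line (described as lung lymphoma) used for general cytotoxicity, tested up to a highest concentration of 100 μM.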

Staphylococcus aureus [21] = assay: Antibacterial activity against Staphylococcus aureus RN4220 expressing pYH4-YerG/LigA by broth microdilution method in presence of anhydrotetracycline; format: functional
Escherichia coli [22] = assay: Antibacterial activity against TolC deficient Escherichia coli TOP10 by broth microdilution method; format: functional
[23] = Solubility of the compound; format: physicochemical

pIC50 (DNA ligase [1]): 4.80
SMILES: FC(F)(F)c1cccc(-c2nc[nH]n2)n1

MIC (Haemophilus influenzae [2]): 2 µg/mL (≈ 5.66 µM)
MIC (Acinetobacter baumannii [3]): > 128 µg/mL
MIC (Streptococcus pneumoniae): 2 µg/mL (≈ 5.66 µM)
MIC (Haemophilus influenzae [4]): 16 µg/mL (≈ 45.3 µM)
MIC (Escherichia coli [5]): > 128 µg/mL
MIC (Pseudomonas aeruginosa [6]): 64 µg/mL (≈ 181 µM)
MIC (Streptococcus pyogenes): 8 µg/mL (≈ 22.6 µM)
MIC (Klebsiella pneumoniae [7]): 8 µg/mL (≈ 22.6 µM)
MIC (Klebsiella pneumoniae [8]): > 128 µg/mL
MIC (Escherichia coli [9]): 8 µg/mL (≈ 22.6 µM)
MIC (Pseudomonas aeruginosa [10]): > 128 µg/mL
MIC (Staphylococcus aureus [11]): 8 µg/mL (≈ 22.6 µM)
SMILES: Nc1nc(OCC2CCC2)nc2c1ncn2[C@@H]1O[C@H](CF)[C@@H](O)[C@H]1O

pIC50 (DNA ligase [1]): 4.77
pKd (DNA ligase [12]): 5.00
SMILES: Clc1cccc(-c2nc[nH]n2)n1

pIC50 (DNA ligase [1]): 4.68
SMILES: CC(F)(F)c1cccc(-c2nnc[nH]2)n1

pIC50 (DNA ligase [1]): 4.28
SMILES: c1cc(-c2nnc[nH]2)nc(C2CCC2)c1

SMILES: OCCNc1cc(C(F)(F)F)nc(-c2n[nH]c3cnccc23)n1
pIC50 [13]: 7.01
MIC (Haemophilus influenzae [2]): 1 µg/mL (≈ 3.08 µM)
MIC (Acinetobacter baumannii [3]): > 128 µg/mL
pIC50 (DNA ligase [1]): 7.82
MIC (Acinetobacter baumannii [14]): 32 µg/mL (≈ 98.7 µM)
MIC (Streptococcus pneumoniae): 2 µg/mL (≈ 6.17 µM)
MIC (Haemophilus influenzae [4]): 16 µg/mL (≈ 49.3 µM)
MIC (Escherichia coli [15]): 64 µg/mL (≈ 197 µM)
MIC (Escherichia coli [5]): > 128 µg/mL
MIC (Escherichia coli [16]): 64 µg/mL (≈ 197 µM)
MIC (Pseudomonas aeruginosa [6]): 32 µg/mL (≈ 98.7 µM)
pKd (DNA ligase [12]): 7.60
MIC (Staphylococcus aureus [17]): 8 µg/mL
MIC (Staphylococcus aureus [18]): 16 µg/mL (≈ 49.3 µM)
MIC (Streptococcus pyogenes): 8 µg/mL (≈ 24.7 µM)
MIC (Escherichia coli [19]): 64 µg/mL (≈ 197 µM)
MIC (Klebsiella pneumoniae [7]): 32 µg/mL (≈ 98.7 µM)
MIC (Staphylococcus aureus [20]): 8 µg/mL (≈ 24.7 µM)
MIC (Klebsiella pneumoniae [8]): > 128 µg/mL
IC50 (L5178Y): > 36 µg/mL
MIC (Escherichia coli [9]): 16 µg/mL (≈ 49.3 µM)
MIC (Pseudomonas aeruginosa [10]): > 128 µg/mL
MIC (Staphylococcus aureus [21]): 128 µg/mL
MIC (Escherichia coli [22]): 8 µg/mL (≈ 24.7 µM)
MIC (Staphylococcus aureus [11]): 4 µg/mL (≈ 12.3 µM)

pIC50 (DNA ligase [1]): 6.66
solubility [23]: 12 µg/mL (≈ 45.4 µM)
SMILES: FC(F)(F)c1cccc(-c2n[nH]c3cnccc23)n1

pKd (DNA ligase [12]): 4.42
SMILES: Clc1cncc(-c2nnc[nH]2)n1

pIC50 (DNA ligase [1]): 3.89
SMILES: COc1cccc(-c2nnc[nH]2)n1

pIC50 (DNA ligase [1]): 3.85
SMILES: Cc1cccc(-c2nnc[nH]2)n1

SMILES: OCCNc1cc(-c2n[nH]c3cnccc23)nc(C(F)(F)F)c1
MIC (Haemophilus influenzae [2]): 8 µg/mL (≈ 24.7 µM)
MIC (Acinetobacter baumannii [3]): > 128 µg/mL
pIC50 (DNA ligase [1]): 6.64
solubility [23]: 113 µg/mL (≈ 350 µM)
MIC (Streptococcus pneumoniae): 64 µg/mL (≈ 198 µM)
MIC (Haemophilus influenzae [4]): 128 µg/mL (≈ 396 µM)
MIC (Escherichia coli [5]): > 128 µg/mL
MIC (Pseudomonas aeruginosa [6]): > 128 µg/mL
MIC (Streptococcus pyogenes): 128 µg/mL (≈ 396 µM)
MIC (Klebsiella pneumoniae [7]): > 128 µg/mL
MIC (Klebsiella pneumoniae [8]): > 128 µg/mL
IC50 (L5178Y): 16 µg/mL (≈ 49.5 µM)
MIC (Escherichia coli [9]): 128 µg/mL (≈ 396 µM)
MIC (Pseudomonas aeruginosa [10]): > 128 µg/mL
MIC (Staphylococcus aureus [11]): 8 µg/mL (≈ 24.7 µM)

pIC50 (DNA ligase [1]): 3.52
SMILES: c1ccc(-c2nnc[nH]2)nc1

— ChEMBL document CHEMBL3098046, “Fragment-based discovery of 6-azaindazoles as inhibitors of bacterial DNA ligase” (ACS Med Chem Lett, 2013)
